According to ChEMBL document CHEMBL1153160, “Towards development of selective and reversible pyrazoline based MAO-inhibitors: Synthesis, biological evaluation and docking studies” (Bioorg Med Chem Lett, 2010):

How the values were obtained:
Assay type in all cases: tissue-based
Rattus norvegicus = organism: Rattus norvegicus; experiment: Selectivity ratio of Ki for MAO-A in rat liver homogenate to Ki for MAO-B in rat liver homogenate
Procedure, shortened: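 Rat liver MAO; isoform isolated by blocking the other with pargyline or clorgyline. p-Tyramine substrate (2.5 mM for MAO-B). Inhibitor (DMSO) pre-incubated with homogenate 60 min, 37 °C. Holt coupled assay (vanillinic acid, 4-aminoantipyrine, peroxidase; potassium phosphate pH 7.6) read at 498 nm, 37 °C, 60 min. Ki from kinetics, mean of three experiments; index = Ki(MAO-A)/Ki(MAO-B).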

[1] = molecular target: T1, Amine oxidase [flavin-containing] A (Rattus norvegicus, UniProt P21396); experiment: Inhibition of MAO-A in rat liver homogenate by spectrophotometry-based Holt method
T1 sequence (P21396 whole entry): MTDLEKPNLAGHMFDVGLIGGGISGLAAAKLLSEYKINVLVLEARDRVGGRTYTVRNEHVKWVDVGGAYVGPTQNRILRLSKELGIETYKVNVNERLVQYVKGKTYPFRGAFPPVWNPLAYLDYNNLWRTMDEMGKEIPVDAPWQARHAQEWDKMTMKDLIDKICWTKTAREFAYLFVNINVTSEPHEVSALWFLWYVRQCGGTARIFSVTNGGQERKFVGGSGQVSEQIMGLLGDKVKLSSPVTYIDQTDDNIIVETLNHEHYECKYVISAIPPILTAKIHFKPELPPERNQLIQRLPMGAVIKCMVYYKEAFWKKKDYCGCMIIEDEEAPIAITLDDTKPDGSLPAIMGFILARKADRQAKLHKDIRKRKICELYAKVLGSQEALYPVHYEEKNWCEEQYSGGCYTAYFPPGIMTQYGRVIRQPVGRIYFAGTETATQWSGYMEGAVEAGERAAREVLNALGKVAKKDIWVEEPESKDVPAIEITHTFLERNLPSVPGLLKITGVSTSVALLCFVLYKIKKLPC

[2] = molecular target: T2, Amine oxidase [flavin-containing] B (Rattus norvegicus, UniProt P19643); experiment: Inhibition of MAO-B in rat liver homogenate by spectrophotometry-based Holt method
T2 sequence (P19643 whole entry): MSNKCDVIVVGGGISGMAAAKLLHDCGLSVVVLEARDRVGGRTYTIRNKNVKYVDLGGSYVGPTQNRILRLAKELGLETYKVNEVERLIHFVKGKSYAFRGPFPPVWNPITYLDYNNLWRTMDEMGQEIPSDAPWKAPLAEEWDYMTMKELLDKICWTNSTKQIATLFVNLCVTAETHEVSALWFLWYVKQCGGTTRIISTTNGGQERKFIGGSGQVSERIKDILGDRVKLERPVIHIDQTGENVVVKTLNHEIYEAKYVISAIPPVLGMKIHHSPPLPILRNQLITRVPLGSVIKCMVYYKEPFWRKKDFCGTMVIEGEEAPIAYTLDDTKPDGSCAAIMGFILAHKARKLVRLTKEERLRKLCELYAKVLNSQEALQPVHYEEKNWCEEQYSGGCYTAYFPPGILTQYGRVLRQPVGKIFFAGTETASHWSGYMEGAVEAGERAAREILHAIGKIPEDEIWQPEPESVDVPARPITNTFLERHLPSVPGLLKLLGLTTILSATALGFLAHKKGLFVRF

SMILES	Ratio Ki (Rattus norvegicus)	Ki [1] [µM]	Ki [2] [µM]
Oc1ccc(C2CC(c3ccccc3O)=NN2)cc1 (stereo not given)	6.49	3.9	0.6
O=S(=O)(c1ccccc1)N1N=C(c2ccccc2O)CC1c1ccc(O)cc1 (stereo not given)	–	0.68	700
Cc1ccc(S(=O)(=O)N2N=C(c3ccccc3O)CC2c2ccc(O)cc2)cc1 (stereo not given)	–	0.6	–
O=C(c1ccccc1)N1N=C(c2ccccc2O)CC1c1ccc(O)cc1 (stereo not given)	–	5.77	20300
N=C(NO)N1N=C(c2ccccc2O)CC1c1ccccc1O (stereo not given)	–	15.7	96.8
O=S(=O)(c1ccccc1)N1N=C(c2ccccc2O)CC1c1ccccc1O (stereo not given)	–	0.91	1550
Cc1ccc(S(=O)(=O)N2N=C(c3ccccc3O)CC2c2ccccc2O)cc1 (stereo not given)	–	0.36	620
Oc1ccccc1C1=NNC(c2ccccc2O)C1 (stereo not given)	4.74	3.7	0.78
O=C(c1ccccc1)N1N=C(c2ccccc2O)CC1c1ccccc1O (stereo not given)	–	0.8	–
N=C(NO)N1N=C(c2ccccc2O)CC1c1ccc(O)cc1 (stereo not given)	–	10.6	210
